# Source: ChEMBL document CHEMBL1151859, “Structure-activity relationship studies of a novel series of anthrax lethal factor inhibitors” (Bioorg Med Chem, 2009)
# The source made the active and inactive calls. The rule behind the calls is not given here.
# Tests used:
# HeLa [1] = assay: Protection against anthrax protective antigen-38/LF-induced cell death in human HeLa cells assessed as MEK1 cleavage at 30 uM treated 90 mins after PA38/LA challenge immunoblotting assay; type: functional, cell-based
# Lethal factor = biological target: T1, Lethal factor (Bacillus anthracis, UniProt P15917); assay: Inhibition of Bacillus anthracis lethal factor assessed as cleavage of MAPKK by fluorescence peptide cleavage assay
# T1 sequence (P15917 whole entry): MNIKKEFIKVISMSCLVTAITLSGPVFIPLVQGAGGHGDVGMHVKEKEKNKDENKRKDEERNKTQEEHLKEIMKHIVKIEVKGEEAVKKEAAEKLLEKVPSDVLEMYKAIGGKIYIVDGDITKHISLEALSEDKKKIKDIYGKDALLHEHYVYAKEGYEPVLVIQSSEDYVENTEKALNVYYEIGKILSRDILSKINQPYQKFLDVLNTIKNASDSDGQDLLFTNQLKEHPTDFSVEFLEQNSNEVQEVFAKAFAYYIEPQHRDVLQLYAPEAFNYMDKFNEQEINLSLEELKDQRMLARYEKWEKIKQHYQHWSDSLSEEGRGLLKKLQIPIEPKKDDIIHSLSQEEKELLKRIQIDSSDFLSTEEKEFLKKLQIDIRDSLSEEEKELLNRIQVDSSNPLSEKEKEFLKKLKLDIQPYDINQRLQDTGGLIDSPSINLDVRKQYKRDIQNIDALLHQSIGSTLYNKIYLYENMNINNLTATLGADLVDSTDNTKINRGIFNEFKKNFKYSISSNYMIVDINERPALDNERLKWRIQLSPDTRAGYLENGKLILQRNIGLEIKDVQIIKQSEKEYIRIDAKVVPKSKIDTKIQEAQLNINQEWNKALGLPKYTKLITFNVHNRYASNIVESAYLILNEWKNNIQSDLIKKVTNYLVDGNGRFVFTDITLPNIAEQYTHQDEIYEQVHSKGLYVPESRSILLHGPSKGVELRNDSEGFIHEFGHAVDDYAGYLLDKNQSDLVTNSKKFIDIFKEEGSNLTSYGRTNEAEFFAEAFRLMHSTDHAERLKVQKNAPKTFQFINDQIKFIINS
# Bacillus anthracis [2] = assay: Antibacterial activity against Bacillus anthracis Sterene infected in A/J mouse assessed as mouse survival at 25 mg/kg, ip daily after 24 hrs of infection for 8 days relative to control; type: functional, organism-based; parameters: dose 25 mg/kg
# RAW264.7 = assay: Protection against anthrax protective antigen-38/LF-induced cell death in mouse RAW264.7 cells pretreated for 2 hrs followed by PA38/LA challenge assessed as cell viability measured after 4 hrs by ATPlite assay; type: functional, cell-based
# [3] = Chemical stability of the compound; type: physicochemical
# [4] = biological target: 72 kDa type IV collagenase (Homo sapiens) (UniProt P08253); assay: Inhibition of human MMP2 up to 100 uM by fluorescence peptide cleavage assay
# How it was run: (§1)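 Pro-MMP-2 or pro-MMP-9 activated with 1 mM APMA (20 min or 2 h, respectively), then used at 10 μg/mL with 5-FAM/QXL520 peptide substrate in kit assay buffer.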
# [5] = biological target: Matrix metalloproteinase-9 (Homo sapiens) (UniProt P14780); assay: Inhibition of human MMP9 up to 100 uM by fluorescence peptide cleavage assay; how it was run: as §1
# Bacillus anthracis [6] = assay: Antibacterial activity against Bacillus anthracis Sterene infected in A/J mouse assessed as mouse survival at 25 mg/kg, ip daily after 24 hrs of infection for 8 days; type: functional, organism-based; parameters: dose 25 mg/kg
# HeLa [7] = assay: Protection against anthrax protective antigen-38/LF-induced cell death in human HeLa cells assessed as MEK1 cleavage at 100 uM treated 90 mins after PA38/LA challenge immunoblotting assay; type: functional, cell-based
# [8] = Solubility at 500 uM; type: physicochemical
# HeLa [9] = assay: Protection against anthrax protective antigen-38/LF-induced cell death in human HeLa cells assessed as MEK1 cleavage at 300 uM treated 90 mins after PA38/LA challenge immunoblotting assay; type: functional, cell-based
# Chain of Matrix metalloproteinase-9 (Homo sapiens) (P14780 whole entry): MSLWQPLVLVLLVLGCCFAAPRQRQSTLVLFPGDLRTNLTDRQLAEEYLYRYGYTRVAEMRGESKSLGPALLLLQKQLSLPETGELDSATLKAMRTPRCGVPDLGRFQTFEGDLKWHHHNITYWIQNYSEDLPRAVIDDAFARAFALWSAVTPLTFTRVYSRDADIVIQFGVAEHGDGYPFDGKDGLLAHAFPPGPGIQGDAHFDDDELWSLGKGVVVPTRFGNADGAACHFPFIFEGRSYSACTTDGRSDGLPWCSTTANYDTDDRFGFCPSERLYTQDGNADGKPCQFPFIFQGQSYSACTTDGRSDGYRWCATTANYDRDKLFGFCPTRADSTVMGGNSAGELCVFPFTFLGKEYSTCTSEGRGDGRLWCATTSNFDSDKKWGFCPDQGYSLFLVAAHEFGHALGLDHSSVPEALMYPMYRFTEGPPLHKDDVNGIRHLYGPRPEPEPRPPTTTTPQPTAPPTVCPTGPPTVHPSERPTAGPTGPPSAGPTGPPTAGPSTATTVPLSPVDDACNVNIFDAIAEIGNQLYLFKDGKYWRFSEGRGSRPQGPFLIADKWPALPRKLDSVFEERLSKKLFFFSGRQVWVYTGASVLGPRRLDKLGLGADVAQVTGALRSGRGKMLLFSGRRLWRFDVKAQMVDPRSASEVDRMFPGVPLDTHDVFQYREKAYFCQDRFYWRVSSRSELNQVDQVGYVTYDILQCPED
# Chain of 72 kDa type IV collagenase (Homo sapiens) (P08253 110-660 limits assumed): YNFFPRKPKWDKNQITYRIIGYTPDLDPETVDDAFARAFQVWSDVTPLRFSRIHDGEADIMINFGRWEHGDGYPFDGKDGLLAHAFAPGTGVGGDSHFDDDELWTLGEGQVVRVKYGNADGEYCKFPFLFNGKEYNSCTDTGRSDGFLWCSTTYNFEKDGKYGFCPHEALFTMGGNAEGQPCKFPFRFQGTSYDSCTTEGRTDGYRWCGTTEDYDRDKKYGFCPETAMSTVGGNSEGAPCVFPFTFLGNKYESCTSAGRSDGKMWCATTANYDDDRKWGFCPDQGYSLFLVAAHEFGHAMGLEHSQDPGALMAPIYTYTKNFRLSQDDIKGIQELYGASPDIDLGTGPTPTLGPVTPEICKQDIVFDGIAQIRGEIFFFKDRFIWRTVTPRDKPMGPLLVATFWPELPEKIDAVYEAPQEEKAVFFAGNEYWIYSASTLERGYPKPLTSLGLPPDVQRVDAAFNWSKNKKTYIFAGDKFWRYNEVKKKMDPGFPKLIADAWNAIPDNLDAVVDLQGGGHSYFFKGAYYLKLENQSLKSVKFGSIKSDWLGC
smiles,measurement,setting,value
Cc1cc(S(=O)(=O)N[C@H](C(=O)NO)C2CCOCC2)ccc1F,Activity,HeLa [1],Active
CC(C)(C)c1ccc(-c2noc(C(=O)NNC(=S)Nc3ccc(C(F)(F)F)cc3)n2)cc1,Activity,HeLa [1],Active
Cc1ccc(S(=O)(=O)Nc2sccc2-c2nc3ccccc3s2)cc1Cl,IC50,Lethal factor,6.6 µM
same,Activity,Bacillus anthracis [2],Active
same,EC50,RAW264.7,1 µM
same,Stability,[3],99%
Cc1ccc(NS(=O)(=O)c2cccs2)cc1Cl,IC50,Lethal factor,> 100 µM
same,Activity,[4],inactive
same,Activity,[5],inactive
O=S(=O)(Nc1ccccc1)c1cccs1,IC50,Lethal factor,> 100 µM
same,Activity,[4],inactive
same,Activity,[5],inactive
O=S(=O)(Nc1sccc1-c1nc2ccccc2s1)c1ccc2ncsc2c1,IC50,Lethal factor,10 µM
same,EC50,RAW264.7,1.6 µM
same,Stability,[3],99.9%
COc1ccc(-c2ccc(S(=O)(=O)Nc3sccc3-c3nc4ccccc4s3)cc2)cc1,IC50,Lethal factor,3.8 µM
same,Activity,Bacillus anthracis [6],Active
same,EC50,RAW264.7,0.506 µM
same,Activity,HeLa [7],Active
same,Stability,[3],84%
same,solubility,[8],Insoluble
COc1ccc(-c2ccc(S(=O)(=O)Nc3cccs3)cc2)cc1,IC50,Lethal factor,> 50 µM
same,Activity,[4],inactive
same,Activity,[5],inactive
Cc1ccc(S(=O)(=O)Nc2cccs2)cc1Cl,IC50,Lethal factor,> 50 µM
same,Activity,[4],inactive
same,Activity,[5],inactive
O=S(=O)(Nc1cccs1)c1ccc(-c2ccc(Cl)cc2)cc1,IC50,Lethal factor,> 50 µM
same,Activity,[4],inactive
same,Activity,[5],inactive
O=S(=O)(Nc1sccc1-c1nc2ccccc2s1)c1ccc(-c2ccc(Cl)cc2)cc1,IC50,Lethal factor,3 µM
same,Ki,Lethal factor,1.7 µM
same,EC50,RAW264.7,0.251 µM
same,solubility,[8],Insoluble
Cc1csc(NS(=O)(=O)c2ccc([N+](=O)[O-])cc2)c1-c1nc2ccccc2s1,IC50,Lethal factor,11 µM
same,Stability,[3],99%
same,solubility,[8],Insoluble
O=S(=O)(Nc1cccc(C(F)(F)F)c1)c1cccs1,IC50,Lethal factor,> 100 µM
same,Activity,[4],inactive
same,Activity,[5],inactive
CCOC(=O)CCc1c(CC(=O)OCC)c[nH]c1/C=N/O,Activity,HeLa [1],inactive
Cc1ccc(NS(=O)(=O)c2cccs2)cc1C(F)(F)F,IC50,Lethal factor,> 100 µM
same,Activity,[4],inactive
same,Activity,[5],inactive
O=S(=O)(Nc1oncc1-c1nc2ccccc2s1)c1ccc(-c2ccc(Cl)cc2)cc1,IC50,Lethal factor,> 100 µM
Cc1csc(N(S(=O)(=O)c2ccc(F)cc2)S(=O)(=O)c2ccc(F)cc2)c1-c1nc2ccccc2s1,IC50,Lethal factor,> 100 µM
Cc1c(Cl)cccc1S(=O)(=O)Nc1sccc1-c1nc2ccccc2s1,IC50,Lethal factor,> 50 µM
CC(C)(C)C(=O)CSC1=NNC(c2ccccc2)S1 (stereo not drawn),Activity,HeLa [1],inactive
N#C/C(=C\c1ccc([N+](=O)[O-])s1)C(=O)c1ccco1,IC50,Lethal factor,19 µM
same,Ki,Lethal factor,6.6 µM
O=S(=O)(Nc1sccc1-c1nc2ccccc2s1)c1ccc(-c2cncs2)cc1,IC50,Lethal factor,12 µM
Cc1nnc(-c2cccc(S(=O)(=O)Nc3sccc3-c3nc4ccccc4s3)c2)o1,IC50,Lethal factor,25 µM
COc1ccc(S(=O)(=O)Nc2sccc2-c2nc3ccccc3s2)cc1OC,IC50,Lethal factor,19 µM
CN1CCOc2cc(S(=O)(=O)Nc3sccc3-c3nc4ccccc4s3)ccc21,IC50,Lethal factor,23 µM
Nc1ccc(Nc2ccc(N)cc2S(=O)(=O)O)cc1,Activity,HeLa [9],Active
O=S(=O)(Nc1sccc1-c1nc2ccccc2s1)c1ccc2ccccc2c1,IC50,Lethal factor,8 µM
Cc1cc(S(=O)(=O)Nc2scc(C)c2-c2nc3ccccc3s2)ccc1F,IC50,Lethal factor,17 µM
Cc1csc(NS(=O)(=O)c2cccc(Cl)c2F)c1-c1nc2ccccc2s1,IC50,Lethal factor,100 µM
